Source: ChEMBL document CHEMBL4138252, “Novel Polyamine-Naphthalene Diimide Conjugates Targeting Histone Deacetylases and DNA for Cancer Phenotype Reprogramming” (ACS Med Chem Lett, 2017)
Active and inactive are the calls of the source. The rule behind the calls is not given here.

Key:
Histone deacetylase = assay: Inhibition of HDAC in human HeLa nuclear extract using Fluor de Lys as substrate by fluorimetric method; type: protein assay
A549 [1] = assay: Suppression of TGFbeta1-induced cell proliferation in human A549 cells at 5 uM treated for 24 hrs in presence of TGFbeta1 followed by addition of fresh media containing compounds for 24 hrs by alamar blue assay relative to control; type: functional
In short: (§1)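 A549 cells stimulated with TGF-β1 get a 48 h-long 5 μM treatment. Percentage growth is evaluated according to NCI screening procedures, as mean value.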

Quadruplex DNA [2] = assay: Stabilization of 3'-6FAM/5'-Dabcyl-labelled human telomeric 22 G-quadruplex DNA assessed as change in melting temperature at 0.75 uM by fluorescence assay; type: nucleic-acid assay
In short: (§2)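 Thermal stabilization of dsDNA or G-quadruplex DNA is measured as ΔTm at 0.75 and 2.5 μM compound.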

A549 [3] = assay: Antimigratory activity against TGFbeta1-stimulated human A549 cells assessed as reduction in cell migration towards wound area at 5 uM treated for 24 hrs in presence of TGFbeta1 followed by addition of fresh media containing compounds for 24 hrs by scratch wound-healing assay relative to control; type: functional
In short: (§3)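 Scratch wound healing on A549 cells, with or without TGF-β1 stimulation. Repopulation of the wound area is read at 24 h postscratch.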

A549 [4] = assay: Suppression of TGFbeta1-induced cell proliferation in human A549 cells assessed as reduction in cell growth at 5 uM treated for 24 hrs in presence of TGFbeta1 followed by addition of fresh media containing compounds for 24 hrs by alamar blue assay relative to control; type: functional; parameters: scale not given: the % may be the effect or the level left; in short: as §1
U-87 MG = assay: Growth inhibition of human U87 cells after 48 hrs by alamar blue assay; type: functional, U-87MG ATCC
In short: (§4)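 Growth inhibition in U87, HCT116 and A549 cells at 0.2, 1 and 5 μM. GI50 is derived from the inhibitory dose–response curve.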

A549 [5] = assay: Growth inhibition of human A549 cells after 48 hrs by alamar blue assay; type: functional; settings: for GI50: A549, 48 h; in short: as §4
[6] = target: T1, Histone deacetylase (Homo sapiens) (UniProt Q13547+O15379+Q9UBN7+Q92769+Q9UQL6+Q8WUI4+Q9BY41+Q96DB2+P56524+Q9UKV0+Q969S8); assay: Inhibition of HDAC in human A549 cells assessed as increase in acetylated H4 level at 5 uM after 24 hrs by Western blot analysis relative to control; type: cell-based
In short: (§5)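 A549 cells are treated 24 h at 5 μM. Global histone H3 and H4 lysine acetylation is detected by Western blotting.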

A549 [7] = assay: (§6) Inhibition of TGFbeta1-induced epithelial-mesenchymal transition in human A549 cells assessed as down regulation of VIM expression at 5 uM treated for 24 hrs in presence of TGFbeta1 followed by addition of fresh media containing compounds for 24 hrs by SYBR-green dye based RT-PCR analysis relative to control; type: functional
In short: (§7)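 A549 cells are stimulated with TGF-β1, alone or combined with 5 μM compound. CDH1 and VIM expression is measured and compared with control and with TGF-β1 alone.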

A549 [8] = assay: Inhibition of epithelial-mesenchymal transition in human A549 cells assessed as upregulation of CDH1 expression at 5 uM after 48 hrs by SYBR-green dye based RT-PCR analysis relative to control; type: functional
In short: (§8)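 HCT116 and A549 cells are treated 48 h with 5 μM. CDH1 and VIM expression is measured against untreated control. Data are mean ± SEM of four independent experiments.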

A549 [9] = assay: Inhibition of epithelial-mesenchymal transition in human A549 cells assessed as down regulation of VIM expression at 5 uM after 48 hrs by SYBR-green dye based RT-PCR analysis relative to control; type: functional; in short: as §8
[10] = target: T2, Protein deacetylase HDAC6 (Homo sapiens, UniProt Q9UBN7); assay: Inhibition of recombinant human N-terminal GST-tagged HDAC6 (1 to 1215 residues) expressed in baculovirus infected Sf21 insect cells using RHKKAc as substrate by fluorescence assay
T2 sequence (Q9UBN7 whole entry): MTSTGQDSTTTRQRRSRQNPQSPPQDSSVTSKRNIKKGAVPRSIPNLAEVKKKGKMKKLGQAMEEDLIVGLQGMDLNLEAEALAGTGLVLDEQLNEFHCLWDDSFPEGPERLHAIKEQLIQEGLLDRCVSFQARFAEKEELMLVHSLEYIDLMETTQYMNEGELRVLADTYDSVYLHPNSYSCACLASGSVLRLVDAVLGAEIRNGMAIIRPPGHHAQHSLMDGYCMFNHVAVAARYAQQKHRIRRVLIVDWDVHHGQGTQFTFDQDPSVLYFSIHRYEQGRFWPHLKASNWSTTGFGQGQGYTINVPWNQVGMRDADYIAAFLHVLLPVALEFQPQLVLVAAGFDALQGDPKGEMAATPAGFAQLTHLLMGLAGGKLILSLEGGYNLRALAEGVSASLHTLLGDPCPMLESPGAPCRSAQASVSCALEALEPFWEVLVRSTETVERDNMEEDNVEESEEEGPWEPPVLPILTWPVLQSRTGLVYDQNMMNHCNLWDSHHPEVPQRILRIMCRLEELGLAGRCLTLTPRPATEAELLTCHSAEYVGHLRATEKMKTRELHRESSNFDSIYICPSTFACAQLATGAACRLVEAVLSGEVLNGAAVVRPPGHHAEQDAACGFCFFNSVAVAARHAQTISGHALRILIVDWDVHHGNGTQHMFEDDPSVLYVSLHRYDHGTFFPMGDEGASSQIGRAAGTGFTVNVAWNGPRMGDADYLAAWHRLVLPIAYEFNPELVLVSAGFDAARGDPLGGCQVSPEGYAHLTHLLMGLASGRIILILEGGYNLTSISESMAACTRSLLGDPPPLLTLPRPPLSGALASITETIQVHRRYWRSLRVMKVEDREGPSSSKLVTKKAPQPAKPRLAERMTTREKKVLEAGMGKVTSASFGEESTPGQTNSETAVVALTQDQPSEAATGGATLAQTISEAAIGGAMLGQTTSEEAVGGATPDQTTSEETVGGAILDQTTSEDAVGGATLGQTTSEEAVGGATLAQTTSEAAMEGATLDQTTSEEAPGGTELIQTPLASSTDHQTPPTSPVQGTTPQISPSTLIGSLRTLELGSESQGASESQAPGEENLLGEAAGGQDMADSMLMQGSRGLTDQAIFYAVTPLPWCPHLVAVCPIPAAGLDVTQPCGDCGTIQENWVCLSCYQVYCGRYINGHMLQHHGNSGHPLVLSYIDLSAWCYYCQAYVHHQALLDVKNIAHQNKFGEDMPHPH

[11] = target: DNA polymerase I, thermostable (Thermus aquaticus) (UniProt P19821); assay: Inhibition of Thermus aquaticus Taq-polymerase using pBR322 as substrate up to 40 uM by PCR analysis
DNA polymerase I, thermostable (Thermus aquaticus), sequence (P19821 whole entry, the tested form may be a part): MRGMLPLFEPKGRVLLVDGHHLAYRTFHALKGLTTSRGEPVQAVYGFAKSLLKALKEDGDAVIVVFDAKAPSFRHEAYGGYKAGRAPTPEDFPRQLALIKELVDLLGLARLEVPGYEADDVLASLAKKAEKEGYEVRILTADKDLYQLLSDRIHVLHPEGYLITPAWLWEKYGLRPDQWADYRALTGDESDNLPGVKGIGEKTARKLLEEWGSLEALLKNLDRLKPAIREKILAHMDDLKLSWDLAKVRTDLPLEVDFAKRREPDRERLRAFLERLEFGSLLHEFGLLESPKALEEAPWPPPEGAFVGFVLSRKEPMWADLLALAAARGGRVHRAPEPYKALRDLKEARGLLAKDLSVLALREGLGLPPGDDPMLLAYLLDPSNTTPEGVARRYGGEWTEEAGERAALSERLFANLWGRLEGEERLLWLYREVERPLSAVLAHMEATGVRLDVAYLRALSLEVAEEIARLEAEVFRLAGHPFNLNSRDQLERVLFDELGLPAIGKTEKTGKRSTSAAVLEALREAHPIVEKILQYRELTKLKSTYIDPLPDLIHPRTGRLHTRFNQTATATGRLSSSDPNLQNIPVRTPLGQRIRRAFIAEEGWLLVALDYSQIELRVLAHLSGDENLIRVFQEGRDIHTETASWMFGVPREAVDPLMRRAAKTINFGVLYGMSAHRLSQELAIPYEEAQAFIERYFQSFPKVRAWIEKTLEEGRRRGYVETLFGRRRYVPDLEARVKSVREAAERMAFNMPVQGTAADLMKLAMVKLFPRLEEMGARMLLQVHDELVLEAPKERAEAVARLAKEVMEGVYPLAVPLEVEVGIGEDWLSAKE

Histone deacetylase 4 = Histone deacetylase 4 (Homo sapiens, UniProt P56524); assay: Inhibition of recombinant human N-terminal GST-tagged/C-terminal His-tagged HDAC4 (627 to 1084 residues) expressed in baculovirus infected Sf21 insect cells using (Boc-Lys(trifluoroacetyl)-AMC) as substrate by fluorescence assay
Histone deacetylase 4, sequence (P56524 whole entry, the tested form may be a part): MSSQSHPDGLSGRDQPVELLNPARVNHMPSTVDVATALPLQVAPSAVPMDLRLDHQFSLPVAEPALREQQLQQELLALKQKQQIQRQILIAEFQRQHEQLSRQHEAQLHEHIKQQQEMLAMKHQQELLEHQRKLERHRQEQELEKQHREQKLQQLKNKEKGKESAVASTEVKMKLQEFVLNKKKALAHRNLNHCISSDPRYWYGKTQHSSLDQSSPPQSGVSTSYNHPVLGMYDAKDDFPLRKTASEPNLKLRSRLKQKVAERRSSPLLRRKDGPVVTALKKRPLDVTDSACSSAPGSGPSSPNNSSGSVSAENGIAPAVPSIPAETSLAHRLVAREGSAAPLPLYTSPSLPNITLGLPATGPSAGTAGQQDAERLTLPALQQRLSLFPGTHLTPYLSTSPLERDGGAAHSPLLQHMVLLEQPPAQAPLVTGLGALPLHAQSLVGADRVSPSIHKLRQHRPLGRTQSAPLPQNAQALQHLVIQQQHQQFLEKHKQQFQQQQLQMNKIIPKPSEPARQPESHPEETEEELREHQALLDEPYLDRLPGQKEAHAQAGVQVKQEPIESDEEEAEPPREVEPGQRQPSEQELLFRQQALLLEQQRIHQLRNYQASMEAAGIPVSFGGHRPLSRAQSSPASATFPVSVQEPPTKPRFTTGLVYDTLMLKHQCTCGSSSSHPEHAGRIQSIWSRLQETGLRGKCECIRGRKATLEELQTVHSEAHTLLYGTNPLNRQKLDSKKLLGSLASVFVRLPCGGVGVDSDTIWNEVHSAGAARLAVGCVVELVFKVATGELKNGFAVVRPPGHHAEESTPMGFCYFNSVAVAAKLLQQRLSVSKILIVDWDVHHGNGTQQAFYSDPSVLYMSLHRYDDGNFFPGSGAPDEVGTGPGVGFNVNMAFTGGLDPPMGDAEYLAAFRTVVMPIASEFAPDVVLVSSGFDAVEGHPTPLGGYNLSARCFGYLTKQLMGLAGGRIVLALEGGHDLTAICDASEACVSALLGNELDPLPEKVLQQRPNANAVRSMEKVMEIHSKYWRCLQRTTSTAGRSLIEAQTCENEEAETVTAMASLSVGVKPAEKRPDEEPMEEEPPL

dsDNA [12] = assay: Stabilization of 5'6FAM/3'Dabcyl-labelled double stranded DNA (unknown origin) assessed as change in melting temperature at 0.75 uM by fluorescence assay; type: nucleic-acid assay; in short: as §2
A549 [13] = assay: Antimigratory activity against human A549 cells assessed as reduction in cell migration towards wound area at 5 uM measured after 24 hrs by scratch wound-healing assay relative to control; type: functional; parameters: scale not given: the % may be the effect or the level left; in short: as §3
[14] = target: T1, Histone deacetylase (Homo sapiens); assay: Inhibition of HDAC in human A549 cells assessed as increase in acetylated H3 level at 5 uM after 24 hrs by Western blot analysis relative to control; type: cell-based; in short: as §5
HCT-116 [15] = assay: Growth inhibition of human HCT116 cells after 48 hrs by alamar blue assay; type: functional; settings: for GI50: HCT-116, 48 h; in short: as §4
A549 [16] = assay: as §6, with “upregulation” for “down regulation”, “CDH1” for “VIM”; type: functional; in short: as §7
Histone deacetylase 2 = Histone deacetylase 2 (Homo sapiens, UniProt Q92769); assay: Inhibition of recombinant human C-terminal GST-tagged HDAC2 (1 to 488 residues) expressed in baculovirus infected Sf21 insect cells using RHK-K(Ac)-AMC as substrate measured after 30 mins by fluorescence assay
Histone deacetylase 2, sequence (Q92769 whole entry, the tested form may be a part): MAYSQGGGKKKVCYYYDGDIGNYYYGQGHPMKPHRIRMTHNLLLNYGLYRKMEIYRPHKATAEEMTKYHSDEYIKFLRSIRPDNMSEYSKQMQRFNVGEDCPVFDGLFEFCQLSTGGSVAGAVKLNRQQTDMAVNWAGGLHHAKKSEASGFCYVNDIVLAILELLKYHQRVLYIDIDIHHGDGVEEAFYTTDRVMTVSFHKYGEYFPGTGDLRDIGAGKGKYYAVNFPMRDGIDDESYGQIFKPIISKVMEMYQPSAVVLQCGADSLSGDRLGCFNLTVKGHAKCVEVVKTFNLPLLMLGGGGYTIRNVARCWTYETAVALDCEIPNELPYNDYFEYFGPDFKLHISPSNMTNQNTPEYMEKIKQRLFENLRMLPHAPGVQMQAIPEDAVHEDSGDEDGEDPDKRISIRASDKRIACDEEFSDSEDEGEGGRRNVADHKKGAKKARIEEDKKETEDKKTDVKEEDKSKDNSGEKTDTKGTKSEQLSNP

Histone deacetylase 1 = Histone deacetylase 1 (Homo sapiens, UniProt Q13547); assay: Inhibition of recombinant human C-terminal FLAG-His tagged HDAC1 (1 to 482 residues) expressed in Sf21 insect cells using RHK-K(Ac)-AMC as substrate by fluorescence assay
Histone deacetylase 1, sequence (Q13547 whole entry, the tested form may be a part): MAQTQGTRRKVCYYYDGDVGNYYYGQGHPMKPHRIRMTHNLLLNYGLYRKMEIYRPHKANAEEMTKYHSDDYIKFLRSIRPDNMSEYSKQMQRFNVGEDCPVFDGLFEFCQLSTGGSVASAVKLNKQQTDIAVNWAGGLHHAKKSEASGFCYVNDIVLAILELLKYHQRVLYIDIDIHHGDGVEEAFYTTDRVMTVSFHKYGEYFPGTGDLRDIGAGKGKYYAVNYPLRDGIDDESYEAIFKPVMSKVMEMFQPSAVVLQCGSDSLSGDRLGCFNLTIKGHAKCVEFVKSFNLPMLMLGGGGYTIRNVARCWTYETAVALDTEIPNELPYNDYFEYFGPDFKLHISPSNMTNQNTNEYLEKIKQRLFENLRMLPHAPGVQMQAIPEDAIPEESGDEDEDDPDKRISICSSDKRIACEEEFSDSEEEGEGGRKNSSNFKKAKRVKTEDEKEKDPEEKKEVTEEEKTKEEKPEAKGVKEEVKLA

HCT-116 [17] = assay: Inhibition of epithelial-mesenchymal transition in human HCT116 cells assessed as upregulation of CDH1 expression at 5 uM after 48 hrs by SYBR-green dye based RT-PCR analysis relative to control; type: functional; in short: as §8
HCT-116 [18] = assay: Inhibition of epithelial-mesenchymal transition in human HCT116 cells assessed as down regulation of VIM expression at 5 uM after 48 hrs by SYBR-green dye based RT-PCR analysis relative to control; type: functional; in short: as §8
Quadruplex DNA [19] = assay: Stabilization of 3'-6FAM/5'-Dabcyl-labelled human telomeric 22 G-quadruplex DNA assessed as change in melting temperature at 2.5 uM by fluorescence assay; type: nucleic-acid assay; in short: as §2
dsDNA [20] = assay: Stabilization of 5'6FAM/3'Dabcyl-labelled double stranded DNA (unknown origin) assessed as change in melting temperature at 2.5 uM by fluorescence assay; type: nucleic-acid assay; in short: as §2

| Compound | IC50 (Histone deacetylase) [µM] | ΔTm (Quadruplex DNA [2]) [°C] | GI50 (U-87 MG) [µM] | GI50 (A549 [5]) [µM] | ΔTm (dsDNA [12]) [°C] | GI50 (HCT-116 [15]) [µM] | ΔTm (Quadruplex DNA [19]) [°C] | ΔTm (dsDNA [20]) [°C] | also measured |
| --- | --- | --- | --- | --- | --- | --- | --- | --- | --- |
| Cl.NCCCCNCCCCNCCCN1C(=O)c2ccc3c4c(ccc(c24)C1=O)C(=O)N(CCCCCC(=O)NO)C3=O | 0.56 | 13.3 | > 5 | > 5 | 7.5 | 3.08 |  |  | fold change (FC) (A549 [1]): 1.38; fold change (FC) (A549 [3]): 1.38; Activity (A549 [4]): 85%; fold change (FC) [6]: 2; fold change (FC) (A549 [7]): 2.61; fold change (FC) (A549 [8]): 1.28; fold change (FC) (A549 [9]): 0.68; IC50 [10]: 50 nM; inhibition [11]: Active; IC50 (Histone deacetylase 4): 117 µM; Activity (A549 [13]): >80%; fold change (FC) [14]: 2; fold change (FC) (A549 [16]): 3.66; IC50 (Histone deacetylase 2): 10.8 µM; IC50 (Histone deacetylase 1): 4.12 µM; fold change (FC) (HCT-116 [17]): 1.32; fold change (FC) (HCT-116 [18]): 0.44 |
| COc1ccccc1CNCCCN1C(=O)c2ccc3c4c(ccc(c24)C1=O)C(=O)N(CCCNCCCCNCCCN)C3=O |  | 1.5 | 4.85 | > 5 | 0.6 | 4.39 |  |  | inhibition (A549 [8]): inactive; inhibition (A549 [9]): inactive; inhibition (HCT-116 [17]): inactive; inhibition (HCT-116 [18]): inactive |
| Cl.NCCCNCCCN1C(=O)c2ccc3c4c(ccc(c24)C1=O)C(=O)N(CCCCCC(=O)NO)C3=O | 0.41 | 2.4 |  |  | 1 |  |  |  |  |
| O=C(CCCCCN1C(=O)c2cccc3cccc(c23)C1=O)NO |  | 0.1 |  |  | 0.1 |  | 0.1 | 0.1 | growth inhibition (GI) (U-87 MG; U-87MG ATCC): Active; growth inhibition (GI) (A549 [5]): Active; inhibition (A549 [8]): inactive; inhibition (A549 [9]): inactive; growth inhibition (GI) (HCT-116 [15]): Active; inhibition (HCT-116 [17]): inactive; inhibition (HCT-116 [18]): inactive |
| Cl.NCCCNCCCCNCCCN1C(=O)c2ccc3c4c(ccc(c24)C1=O)C(=O)N(CCCCCC(=O)NO)C3=O | 0.52 | 4.5 |  |  | 3.5 |  | 10.9 | 8.1 |  |
| Cl.NCCCNCCCNCCCN1C(=O)c2ccc3c4c(ccc(c24)C1=O)C(=O)N(CCCCCC(=O)NO)C3=O | 0.37 | 9.9 | > 5 | > 5 | 5 | 2.13 |  |  | inhibition [11]: Active |
| CN(C)c1ccc(Nc2c3ccc(NC(=O)CCN4CCCC4)cc3nc3cc(NC(=O)CCN4CCCC4)ccc23)cc1 |  | 11 |  |  | 0.5 |  | 28.3 | 5.3 |  |
| Cl.NCCCNCCNCCCN1C(=O)c2ccc3c4c(ccc(c24)C1=O)C(=O)N(CCCCCC(=O)NO)C3=O | 0.55 | 4.4 |  |  | 2 |  | 7.8 | 3.4 |  |
